Compounds with a hit are over-represented: about 3.1% of the library has one in this group of screens.
KCNQ1 inh – inhibitors of human KCNQ1 channel, primary screen, cell-based, thallium flux, high-throughput; Potassium voltage-gated channel subfamily KQT member 1 (Homo sapiens), P51787; CHO-K1 KCNQ1, FluxOR thallium flux fluorescence; stronger effect = higher value; B-score at 10 µM; 310,000 compounds, 1.3% hits;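 active = compounds whose thallium flux B-score, printed positive for inhibition, exceeds three library SD while starting fluorescence stays within three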;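 note: channel opened by potassium depolarization with thallium stimulus after 20 min compound exposure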
KCNK9 inh – KCNK9 potassium channel inhibitors, primary screen, HEK293 cells, thallium flux | Potassium channel subfamily K member 9 (Homo sapiens), Q9NPC2 | FluxOR thallium flux fluorescence; stronger effect = lower value | B-score at 10 µM | 310,000 compounds, 1.2% hits | AID 488922, 2010;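 active = ratio B-score over 3 SD below the library mean, with starting fluorescence within 5 SD of its mean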;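 note: negative B-score means less thallium flux so channel inhibition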
KCNQ1 pot – potentiators or activators of KCNQ1 channel, primary screen, cell-based, thallium flux, high-throughput | AID 2648, 2010 | B-score at 10 µM | 310,000 compounds, 0.35% hits | CHO-K1 KCNQ1, thallium flux FluxOR fluorescence; stronger effect = higher value;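 active = fluorescence ratio B-score, a plate-corrected score, at least three library SD, with initial intensity B-score within 5 SD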
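Assay system: CHO-K1 cells stably expressing KCNQ1. Medium: assay buffer for compound exposure, DMSO matched across wells. Timing: 37 °C overnight plating, 90-min dark dye load, 20-min compound pretreatment. Signal: kinetic FluxOR fluorescence, 10 s baseline plus 110 s post-stimulus.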
hERG protect – hERG rescue from dofetilide block, primary screen, cell-based, CHO-hERG, FluxOR thallium flux, dofetilide IC70. Voltage-gated inwardly rectifying potassium channel KCNH2 (Homo sapiens), Q12809. dofetilide IC70 present. activation (rescue from dofetilide block), less the hit threshold, % at 10 µM. 310,000 compounds, 0.51% hits. AID 1511, 2009;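 active = activation above the mean of controls blocked by dofetilide plus 5 SD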;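 note: thallium influx through hERG after potassium depolarization seen as dye fluorescence rise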
KCNK3 inh – human KCNK3 channel inhibitors, primary screen, CHO cells, FluxOR thallium flux, B-score; Potassium channel subfamily K member 3 (Homo sapiens), O14649; 340,000 compounds, 0.84% hits; B-score at 10 µM; FluxOR fluorescence; stronger effect = lower value;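 active = B-score under library mean minus 4 SD, starting fluorescence ratio at most library mean plus 5 SD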;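 note: more negative B-score means stronger inhibition of thallium flux through KCNK3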
Target sequence (O14649 whole entry, looked up): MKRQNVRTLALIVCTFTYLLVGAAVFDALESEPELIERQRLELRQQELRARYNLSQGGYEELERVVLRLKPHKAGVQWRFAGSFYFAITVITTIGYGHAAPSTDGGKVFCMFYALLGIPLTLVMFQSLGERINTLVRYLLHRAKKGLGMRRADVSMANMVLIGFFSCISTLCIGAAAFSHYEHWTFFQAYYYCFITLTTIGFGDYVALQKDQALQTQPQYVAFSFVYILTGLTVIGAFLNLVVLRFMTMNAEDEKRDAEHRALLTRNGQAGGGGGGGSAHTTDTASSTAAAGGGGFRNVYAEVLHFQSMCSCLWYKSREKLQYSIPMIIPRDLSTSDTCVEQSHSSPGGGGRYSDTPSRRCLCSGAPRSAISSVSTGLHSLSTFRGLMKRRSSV
Hits are given with their value; – = inactive; · = not tested or not shown; ! = not confirmed by another sample.

SMILES | KCNQ1 inh | KCNK9 inh | KCNQ1 pot | hERG protect | KCNK3 inh
Cc1ccc(Cn2c(O)c(N=NC(=S)Nc3ccccc3F)c3ccccc32)cc1 | – | – | – | 18 | –
CCOc1ccc(C(c2c(NC(=O)c3ccco3)sc(C)c2C)N2CCOCC2)cc1 (stereo unspecified) | · | · | · | · | -11
Cc1cc(C(=O)NNC2CC(=O)N(c3ccc4ccccc4c3)C2=O)c(C)o1 (stereo unspecified) | – | – | – | 5.0 | –
COc1ccc(NC(=O)N/C=C/c2ccco2)cc1 | – | – | – | – | –
COc1ccc(Nc2nc(NCc3ccco3)nc(N)c2[N+](=O)[O-])cc1 | – | -7.8 | – | – | –
CC1(C)CC(=O)C2=C(C1)c1c(ccc3ccccc13)NC2c1ccc(C(=O)O)cc1 (stereo unspecified) | – | – | – | – | –
COc1ccc(S(=O)(=O)N2CCOCC2)cc1NC(=O)c1ccncc1 | · | · | · | · | –
Cc1cc(F)ccc1S(=O)(=O)NCC1CC2CCC1C2 (stereo unspecified) | – | – | – | – | –
CCOC(=O)c1c(CN2CCN(C)CC2)n(C)c2cc(Br)c(OC)cc12 | – | – | – | – | –
CCOC(=O)c1c(C(C)(C)C)oc2ccc(O)cc12 | · | · | · | · | –
COCCN(C(=S)Nc1cccc(C)c1)C(C)c1cccs1 (stereo unspecified) | – | – | – | – | –
O=C(N/N=C/c1ccccn1)c1cc(Br)ccc1O | – | – | 10 | – | –
COc1ccc(CC(=O)Nc2cccc(-c3nnc(-c4ccco4)o3)c2)cc1 | – | – | – | – | –
O=C(O)COc1ccccc1/C=N/NC(=O)COc1ccc(-c2ccccc2)cc1 | – | – | – | – | –
Cc1cccc(NC(=O)CCc2nnc3ccc(NCc4ccco4)nn23)n1 | – | – | – | – | –
CC(C)(O)CC[C@H](OC(=O)c1ccccc1)[C@](C)(O)[C@H]1CC[C@@]2(O)C3=CC(=O)[C@@H]4C[C@@H](O)[C@H](O)C[C@]4(C)C3CC[C@]12C (stereo partly specified) | – | – | – | – | –
COc1ccc(N)c2c1C(=O)c1ccccc1C2=O | – | – | – | – | –
CSc1nc(-c2ccccc2)nn1S(=O)(=O)c1ccccc1 | – | – | – | – | –
Cc1cccc(Nc2nc(N)c([N+](=O)[O-])c(NCc3ccco3)n2)c1 | 6 | – | – | – | –
CCN1C(=O)[C@H]2[C@@H](c3ccc(-c4cccc(Cl)c4)cc3)N[C@@](CC(C)C)(C(=O)OC)[C@H]2C1=O | · | · | · | · | –
Cc1ccc(NC(=O)CSCC(=O)Nc2cc(Cl)ccc2N2CCOCC2)cc1 | 6 | – | – | – | –
COC(=O)c1ccc(C(=O)OC)c(NC(=O)CCc2ccc(C)o2)c1 | – | – | – | 45.2 | –
COc1cccc(C(=O)N(Cc2ccco2)c2c(N)n(Cc3ccccc3)c(=O)[nH]c2=O)c1 | · | · | · | · | –
CC(NC(=O)COC(=O)[C@@H]1CCCN1S(=O)(=O)c1ccccc1F)C12CC3CC(CC(C3)C1)C2 (stereo partly specified) | – | -6.8 | – | – | –
Cc1ncc([N+](=O)[O-])n1CC(=O)Nc1ccc(Br)cc1 | – | – | – | – | –
SMILES | KCNQ1 inh | KCNK9 inh | KCNQ1 pot | hERG protect | KCNK3 inh
Cc1cccc(NS(=O)(=O)c2ccc(C)c(C(=O)NC3CCN(Cc4ccccc4)CC3)c2)c1 | · | · | · | · | –
CN(Cc1ccccc1)C(=O)c1ccc(NC(=O)Cc2ccc(NC(=O)C3CCCN(C(=O)CCc4ccccc4)C3)cc2)cc1 (stereo unspecified) | · | · | · | · | –
Cc1nn(Cc2ccccc2Cl)c(C)c1NC(=O)c1ccn(C)n1 | – | – | – | – | –
C=CCn1c(O)c(N=NC(=S)Nc2ccccc2F)c2ccccc21 | – | – | 48 | 102 | –
CC1(C)CC2(CCO1)OC(=O)CC2C(=O)Nc1cccc2ccccc12 (stereo unspecified) | – | – | – | – | –
COc1ccc(-c2csc(NC(=O)C3CCCCN3S(=O)(=O)c3ccccc3)n2)cc1 (stereo unspecified) | – | – | 151 | – | –
C/C(=N\NC(=O)c1ccc(Cn2cc(Br)cn2)o1)c1ccc(NC(=O)c2ccoc2C)cc1 | 10 | – | – | – | –
Cc1ccc(C(=O)NCC(=O)Nc2ccc(S(=O)(=O)Nc3cc(C)nc(C)n3)cc2)cc1 | · | · | · | · | –
Cc1ccc(-n2c(SCC(=O)N(C)C3CCS(=O)(=O)C3)nc3ccccc3c2=O)c(C)c1 (stereo unspecified) | · | · | · | · | -9.2
Cc1ccc(NC(=O)C(=O)NNC(=O)c2ccccc2C)cc1Cl | – | – | 41 | 45.6 | –
CC1CCCCC1n1c(=S)[nH]c2ccccc2c1=O (stereo unspecified) | – | – | 19 | – | –
OC(CNCc1ccccc1F)(c1ccc(F)cc1)c1ccc(F)cc1 | – | -7 | – | – | –
O=C(COC(=O)c1ccc2c(c1)OCCO2)NCCc1ccccc1 | · | · | · | · | –
CC(=O)c1ccc(OCC(=O)OCc2cc(-c3ccco3)on2)cc1 | · | · | · | · | –
O=C(Nc1ccccc1N1CCCCC1)c1ccc(Cl)cc1 | – | -6.69 | – | – | –
COC(=O)c1cc2sccc2n1Cc1nc(-c2ccc(OC)cc2)oc1C | – | – | – | – | –
CC(/C=N/n1c(C2CCCCC2)n[nH]c1=S)=C\c1ccccc1 | – | – | 21 | – | –
CC1(c2ccc([N+](=O)[O-])cc2)CC(C)(C)N(C(=O)c2ccccc2)c2ccccc21 (stereo unspecified) | 6 | – | – | – | ·
Cc1ccc(S(=O)(=O)N2CCOCC2)cc1NC(=O)COc1cccc(Oc2ccccc2)c1 | 6 | – | – | – | –
N#C/C(=N\Nc1ccc(Cl)cc1)C(N)=S | 6 | – | – | – | –
O=C(C[C@@H]1C/C=C\CCCC(=O)OC[C@@H]2CCCN2C1=O)N[C@@H](CO)Cc1ccccc1 | · | · | · | · | –
O=C(c1ncn(Cc2ccccc2)c1C(=O)N1CCc2ccccc2C1)N1CCc2ccccc2C1 | · | · | · | · | –
Clc1ccc(-c2nnc(CSc3nnc(-c4cccs4)n3Cc3ccccc3)o2)cc1 | 8 | – | – | – | -8.8
CCN(CC)C(=O)CN1C(=O)C2CC=C(Cl)CC2C1=O (stereo unspecified) | – | – | – | 5.8 | –
CCN(CC)c1ccc(/C=C(\C#N)c2ccccn2)cc1 | 6 | – | – | – | -11
SMILES | KCNQ1 inh | KCNK9 inh | KCNQ1 pot | hERG protect | KCNK3 inh
COc1cccc(OCCNC(=O)Nc2cc(F)c(F)cc2Cl)c1 | – | – | – | 6.1 | –
Cc1ccccc1-n1nnnc1SCC(=O)Nc1ccc(S(=O)(=O)N2CCCC2)cc1 | – | – | – | – | –
FC(F)(F)c1cccc(NC(=S)NNC(=S)NCc2ccccc2)c1 | 7 | – | – | – | –
O=C(CC(=O)c1cc(Cl)ccc1O)c1ccccc1 | – | – | 18 | – | –
Cc1cccc(C)c1OCC(=O)Nc1cccc(-c2nnc(-c3ccccc3)o2)c1 | – | – | – | – | –
N#CCCSc1nc(N2CCOCC2)c2c(c1C#N)CCCC2 | – | – | – | – | –
OC(CSc1ccccc1Cl)CN1CCN(c2ccc(F)cc2)CC1 (stereo unspecified) | – | – | – | – | –
Cc1cccc(OC(C)C(=O)Nc2ccc3c(c2)OCCO3)c1 (stereo unspecified) | · | · | · | · | –
Cc1c(C#N)c2ccccc2n1CC(=O)O | – | – | – | – | –

Source: PubChem BioAssay
